Source: ChEMBL document CHEMBL1136005 (J Med Chem, 2002)

How the values were obtained:
[1] = molecular target: Platelet-derived growth factor receptor (Homo sapiens, UniProt P09619+P16234); assay: Concentration required for 50% inhibition against autophosphorylation of Platelet-derived growth factor receptor beta in intact cells using a two site ELISA; type: cell-based
[2] = Plasma concentration was determined after 1 hr at a dose 30 mg/kg administered orally to rat-1; type: ADME, organism-based; set-up: dose 30 mg/kg, route oral; settings: po
In short: (§1)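 Sprague-Dawley rats, n=2 per compound, dosed orally at 30 mg/kg. Plasma drug concentration measured 1 and 8 h after dosing.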

[3] = Plasma concentration was determined after 8 hr at a dose 30 mg/kg administered orally to rat-1; type: ADME, organism-based; set-up: dose 30 mg/kg, route oral; settings: po; in short: as §1
[4] = Plasma concentration was determined after 8 hr at a dose 30 mg/kg administered orally to rat-2; type: ADME, organism-based; set-up: dose 30 mg/kg, route oral; settings: po; in short: as §1
[5] = Plasma concentration was determined after 1 hr at a dose 30 mg/kg administered orally to rat-2; type: ADME, organism-based; set-up: dose 30 mg/kg, route oral; settings: po; in short: as §1
[6] = Plasma concentration was determined after 1 hr at a dose 30 mg/kg administered orally to rat-13; type: ADME, organism-based; set-up: dose 30 mg/kg, route oral; settings: po; in short: as §1
[7] = Lipophilicity was reported; type: physicochemical; settings: octanol/water
[8] = pharmacokinetic parameter was evaluated after oral administration of 30 mg/kg to rat; type: ADME, organism-based; set-up: dose 30 mg/kg, route oral; settings: in vivo
In short: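 Sprague-Dawley rats, n=3, dosed orally at 30 mg/kg. Plasma drug concentrations were followed to derive Tmax (h), Cmax (µg/mL), T1/2 (h) and AUC0-∞ (µg h/mL).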

[9] = Plasma concentration was determined after 8 hr at a dose 30 mg/kg administered orally to rat-14; type: ADME, organism-based; set-up: dose 30 mg/kg, route oral; settings: po; in short: as §1
[10] = Solubility in aqueous phosphate buffer (pH 7.4) at 20c was determined; type: physicochemical
[11] = Plasma concentration was determined after 1 hr at a dose 30 mg/kg administered orally to rat-14; type: ADME, organism-based; set-up: dose 30 mg/kg, route oral; settings: po; in short: as §1
[12] = Plasma concentration was determined after 8 hr at a dose 30 mg/kg administered orally to rat-13; type: ADME, organism-based; set-up: dose 30 mg/kg, route oral; settings: po; in short: as §1
[13] = molecular target: Fibroblast growth factor receptor (Homo sapiens, UniProt P22607+P11362+P22455+P21802); assay: Inhibition of Fibroblast growth factor receptor autophosphorylation; type: protein assay
[14] = molecular target: Mast/stem cell growth factor receptor Kit (Homo sapiens, UniProt P10721); assay: Inhibition of Mast/stem cell growth factor receptor (c-kit) autophosphorylation
[15] = molecular target: T1, Receptor-type tyrosine-protein kinase FLT3 (Homo sapiens, UniProt P36888); assay: Inhibition of Flt3 autophosphorylation
T1 sequence (P36888 whole entry): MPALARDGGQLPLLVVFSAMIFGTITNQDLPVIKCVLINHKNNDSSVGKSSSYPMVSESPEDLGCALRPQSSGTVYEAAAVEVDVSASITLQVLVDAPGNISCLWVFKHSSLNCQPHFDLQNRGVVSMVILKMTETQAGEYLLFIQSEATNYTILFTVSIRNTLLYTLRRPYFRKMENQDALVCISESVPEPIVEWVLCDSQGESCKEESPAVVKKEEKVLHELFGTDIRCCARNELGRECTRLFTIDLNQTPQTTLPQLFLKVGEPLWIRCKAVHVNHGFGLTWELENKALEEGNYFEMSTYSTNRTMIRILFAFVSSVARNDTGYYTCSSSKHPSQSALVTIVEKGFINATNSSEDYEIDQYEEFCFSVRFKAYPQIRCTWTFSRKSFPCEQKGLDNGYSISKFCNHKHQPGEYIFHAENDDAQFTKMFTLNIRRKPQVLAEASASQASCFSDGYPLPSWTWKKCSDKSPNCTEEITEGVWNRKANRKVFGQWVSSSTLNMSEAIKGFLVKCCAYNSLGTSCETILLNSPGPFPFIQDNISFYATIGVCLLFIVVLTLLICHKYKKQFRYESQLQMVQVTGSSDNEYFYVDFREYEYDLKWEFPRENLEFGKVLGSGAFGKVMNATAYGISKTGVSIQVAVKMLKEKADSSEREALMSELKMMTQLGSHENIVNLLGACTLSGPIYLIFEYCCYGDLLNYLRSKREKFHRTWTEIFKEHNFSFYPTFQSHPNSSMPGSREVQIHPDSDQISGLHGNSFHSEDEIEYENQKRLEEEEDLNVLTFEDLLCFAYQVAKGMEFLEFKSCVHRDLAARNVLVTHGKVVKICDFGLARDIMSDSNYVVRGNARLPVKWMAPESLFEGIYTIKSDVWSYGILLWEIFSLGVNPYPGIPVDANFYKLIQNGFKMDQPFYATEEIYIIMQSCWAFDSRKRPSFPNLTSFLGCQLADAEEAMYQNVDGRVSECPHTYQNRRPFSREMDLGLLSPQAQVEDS

[16] = molecular target: cAMP-dependent protein kinase (PKA) (Homo sapiens, UniProt P22694+P17612+P22612); assay: Inhibition of Protein kinase A (PKA); type: protein assay
In short: (§2)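 Substrate phosphorylation measured in an in vitro assay with purified enzyme; IC50 values in µmol/L.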

Protein kinase C (PKC) = assay: Inhibition of Protein kinase C; type: protein assay; in short: as §2

Chain of Mast/stem cell growth factor receptor Kit (P10721 whole entry): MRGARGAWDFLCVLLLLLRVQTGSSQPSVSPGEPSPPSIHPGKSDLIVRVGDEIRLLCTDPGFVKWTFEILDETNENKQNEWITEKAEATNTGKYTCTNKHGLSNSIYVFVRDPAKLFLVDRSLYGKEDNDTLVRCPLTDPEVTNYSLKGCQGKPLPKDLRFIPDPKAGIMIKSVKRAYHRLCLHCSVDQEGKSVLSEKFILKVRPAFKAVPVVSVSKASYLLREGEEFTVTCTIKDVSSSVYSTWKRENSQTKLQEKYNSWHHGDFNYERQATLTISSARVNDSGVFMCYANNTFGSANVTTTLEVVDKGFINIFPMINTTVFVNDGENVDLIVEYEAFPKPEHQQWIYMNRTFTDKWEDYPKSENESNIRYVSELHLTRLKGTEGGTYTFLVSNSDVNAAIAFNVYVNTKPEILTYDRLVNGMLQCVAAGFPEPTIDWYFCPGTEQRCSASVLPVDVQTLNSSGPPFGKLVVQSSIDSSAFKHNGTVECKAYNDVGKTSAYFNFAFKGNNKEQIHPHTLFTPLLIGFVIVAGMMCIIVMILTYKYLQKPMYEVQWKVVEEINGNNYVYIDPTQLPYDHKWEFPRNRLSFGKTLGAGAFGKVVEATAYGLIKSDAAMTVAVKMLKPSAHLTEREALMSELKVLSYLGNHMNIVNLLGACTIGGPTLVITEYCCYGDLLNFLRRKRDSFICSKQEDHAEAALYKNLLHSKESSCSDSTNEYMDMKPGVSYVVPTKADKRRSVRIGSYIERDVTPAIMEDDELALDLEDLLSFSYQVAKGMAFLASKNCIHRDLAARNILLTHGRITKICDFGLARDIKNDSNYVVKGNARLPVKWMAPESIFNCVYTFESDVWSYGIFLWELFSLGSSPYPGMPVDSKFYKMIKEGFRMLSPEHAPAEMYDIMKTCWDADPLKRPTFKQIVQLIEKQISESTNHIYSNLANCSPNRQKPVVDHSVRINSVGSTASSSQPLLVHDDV

Structure (SMILES)	IC50 [1] [nM]	further results
COc1cc2ncnc(N3CCN(C(=S)Nc4ccc(Cl)cc4)CC3)c2cc1OC	790	
COc1cc2ncnc(N3CCN(C(=O)Nc4ccc(C(C)(C)C)cc4)CC3)c2cc1OC	30	
COc1cc2ncnc(N3CCN(C(=S)NCC4(c5ccc(Cl)cc5)CC4)CC3)c2cc1OC	> 30000	
COc1cc2ncnc(N3CCN(C(=O)NS(=O)(=O)c4ccc(Cl)cc4)CC3)c2cc1OC	> 30000	
COc1cc2ncnc(N3CCN(C(=S)NCCc4cccnc4)CC3)c2cc1OC	20100	
COc1cc2ncnc(N3CCN(C(=O)NCc4ccc(Br)cc4)CC3)c2cc1OC	740	
COc1cc2ncnc(N3CCN(/C(=C/[N+](=O)[O-])NCc4ccc5c(c4)OCO5)CC3)c2cc1OC	> 30000	
COc1cc2ncnc(N3CCN(C(=S)NCc4ccc(Br)cc4)CC3)c2cc1OC	30	
COc1cc2ncnc(N3CCN(C(=O)Oc4ccc([N+](=O)[O-])cc4)CC3)c2cc1OC	> 30000	
COc1cc2ncnc(N3CCN(C(=S)NCC4CCCCC4)CC3)c2cc1OC	> 10000	
COc1cc2ncnc(N3CCN(C(=S)Nc4cccnc4)CC3)c2cc1OC	410	
COc1cc2ncnc(N3CCN(C(=O)NCc4ccc5c(c4)OCO5)CC3)c2cc1OC	1870	
COc1ccc(CNC(=S)N2CCN(c3ncnc4cc(OC)c(OC)cc34)CC2)cc1OC	2410	
COc1cc2ncnc(N3CCN(C(=O)NCc4ccsc4)CC3)c2cc1OC	> 30000	
COc1cc2ncnc(N3CCN(/C(S)=N\Cc4ccc(Oc5ccccc5)cc4)CC3)c2cc1OC	960	
COc1cc2ncnc(N3CCN(C(=NC#N)NCc4ccc5c(c4)OCO5)CC3)c2cc1OC	190	
COc1cc2ncnc(N3CCN(C(=S)NCc4ccccc4Cl)CC3)c2cc1OC	980	
COc1cc2ncnc(N3CCN(C(=O)Nc4cncc(Cl)c4)CC3)c2cc1OC	8230	
COc1cc2ncnc(N3CCN(C(=NC#N)NCc4ccc(C)cc4)CC3)c2cc1OC	340	

Structure (SMILES)	IC50 [1] [nM]	further results
COc1cc2ncnc(N3CCN(C(=O)NCCc4ccc(Cl)cc4)CC3)c2cc1OC	5840	
COc1cc2ncnc(N3CCN(C(=S)NCCc4ccc(Cl)cc4)CC3)c2cc1OC	1090	
COc1cc2ncnc(N3CCN(C(=NC#N)NCc4ccc(C(C)C)cc4)CC3)c2cc1OC	1380	
COc1cc2ncnc(N3CCN(C(=S)NCc4ccc(C(C)(C)C)cc4)CC3)c2cc1OC	160	
COc1cc2ncnc(N3CCN(C(=S)NCc4cccc(Cl)c4)CC3)c2cc1OC	230	
COc1cc2ncnc(N3CCN(C(=O)NCc4ccc(C)cc4)CC3)c2cc1OC	2940	
COc1cc2ncnc(N3CCN(C(=S)Nc4cncc(Cl)c4)CC3)c2cc1OC	550	
COc1ccc(CNC(=O)N2CCN(c3ncnc4cc(OC)c(OC)cc34)CC2)cc1	3060	concentration at 1 h [2]: 7300 ng/mL; concentration at 8 h [3]: 1400 ng/mL; concentration at 8 h [4]: 1900 ng/mL; concentration at 1 h [5]: 11600 ng/mL
COc1cc2ncnc(N3CCN(C(=O)Nc4ccncc4)CC3)c2cc1OC	14100	
COc1cc2ncnc(N3CCN(C(=S)N[C@H](C)c4ccccc4)CC3)c2cc1OC	> 30000	
COc1cc2ncnc(N3CCN(C(=S)N[C@@H](C)c4ccccc4)CC3)c2cc1OC	540	
COc1cc2ncnc(N3CCN(C(=S)NCc4ccc(C(C)C)cc4)CC3)c2cc1OC	200	
COc1cc2ncnc(N3CCN(C(=O)Nc4ccc(Br)cc4)CC3)c2cc1OC	530	
COc1cc2ncnc(N3CCN(C(=NC#N)NCc4cccc(Cl)c4)CC3)c2cc1OC	23500	
COc1cc2ncnc(N3CCN(C(=O)NCc4ccc(C(C)(C)C)cc4)CC3)c2cc1OC	110	
COc1cc2ncnc(N3CCN(C(=O)Nc4cccnc4)CC3)c2cc1OC	> 30000	
COc1cc2ncnc(N3CC(C)N(C(=O)Nc4ccc(Oc5ccccc5)cc4)CC3C)c2cc1OC (stereo not given)	> 30000	
COc1cc2ncnc(N3CCN(C(=S)Nc4ccccn4)CC3)c2cc1OC	> 30000	
COc1cc2ncnc(N3CCN(C(=O)N(C)c4ccc(Br)cc4)CC3)c2cc1OC	> 30000	

Structure (SMILES)	IC50 [1] [nM]	further results
COc1cc2ncnc(N3CCN(C(=NC#N)NCc4ccc(Cl)cc4)CC3)c2cc1OC	960	
COc1cc2ncnc(N3CCN(C(=O)NCc4ccc(Cl)cc4)CC3)c2cc1OC	1270	
COc1cc2ncnc(N3CCN(C(NCc4ccc(Cl)cc4)=C(C#N)C#N)CC3)c2cc1OC	5240	
COc1cc2ncnc(N3CCN(C(=O)Nc4cccs4)CC3)c2cc1OC	410	
COc1cc2ncnc(N3CCN(C(=S)NCc4ccc(C)cc4)CC3)c2cc1OC	30	
COc1cc2ncnc(N3CCN(C(=S)Nc4ccncc4)CC3)c2cc1OC	980	
COc1cc2ncnc(N3CCN(C(=S)NC(=O)c4ccc(Cl)cc4)CC3)c2cc1OC	> 30000	
COc1cc2ncnc(N3CCN(C(=O)Nc4ccc(Oc5ccccc5)cc4)C(C)C3)c2cc1OC (stereo not given)	80	
COc1cc2ncnc(N3CCN(C(=O)NCC(=O)c4ccc(Br)cc4)CC3)c2cc1OC	140	
COc1cc2ncnc(N3CCN(C(=O)Nc4ccccn4)CC3)c2cc1OC	> 10000	
COc1cc2ncnc(N3CCN(C(=O)NCc4ccc(F)cc4)CC3)c2cc1OC	9590	
COc1cc2ncnc(N3CCN(/C(S)=N\CC4CCCO4)CC3)c2cc1OC (stereo not given)	> 30000	
COc1cc2ncnc(N3CC(C)N(/C(S)=N\Cc4ccccc4)C(C)C3)c2cc1OC (stereo not given)	640	
COc1cc2ncnc(N3CCN(C(=NC#N)NCc4ccccc4Cl)CC3)c2cc1OC	> 30000	
COc1cc2ncnc(N3CCN(C(=S)N(C)Cc4ccccc4)CC3)c2cc1OC	> 30000	
COc1cc2ncnc(N3CCN(C(=O)NCc4ccc(C(C)C)cc4)CC3)c2cc1OC	550	
COc1cc2ncnc(N3CCN(/C(S)=N\Cc4cccnc4)CC3)c2cc1OC.Cl.Cl	280	concentration at 1 h [6]: 2600 ng/mL; logD [7]: 2.49; AUC [8]: 9840 ng·h/mL; Cmax [8]: 6980 ng/mL; Tmax [8]: 40.2 min; half-life [8]: 127 min; concentration at 8 h [9]: < 100 ng/mL; solubility [10]: 2.2 µg/mL; concentration at 1 h [11]: 2600 ng/mL; concentration at 8 h [12]: < 100 ng/mL
COc1cc2ncnc(N3CCN(C(=O)Nc4ccsc4)CC3)c2cc1OC.Cl		IC50 [13]: > 30 uM l-1; IC50 [14]: 800 nM; IC50 [15]: 7.02 µM; IC50 [16]: > 30 uM l-1; IC50 (Protein kinase C (PKC)): > 30 uM l-1
COc1cc2ncnc(N3CCN(C(=O)Nc4ccc([N+](=O)[O-])cc4)CC3)c2cc1OC		logD [7]: 3.22
